Measured values published in ChEMBL document CHEMBL1124391, “Structure-activity relationships of novel vasopressin antagonists containing C-terminal diaminoalkanes and (aminoalkyl)guanidines” (J Med Chem, 1989).
Numbered stars: 1 amine (or outer) side, 2 acyl side, 3 side chain; on linkers, the order of the positions; unused ones are H or OH. Bridge positions count the residues as written; N and C are the ends. Square brackets hold non-standard residues; d marks the D form. Peptide text beside a SMILES is read from it. * marks the point of attachment. X1 = O=C(CC1(S[*:2])CCCCC1)[*:1]; Agmatine = N=C(N)NCCCCN*

Legend:
Vasopressin V2 receptor [1] = biological target: Vasopressin V2 receptor (Sus scrofa, UniProt P32307); experiment: Inhibition constant for vasopressin-stimulated adenylate cyclase of medullary membranes of pig kidney
Sequence of Vasopressin V2 receptor (Sus scrofa, UniProt P32307) (P32307 whole entry): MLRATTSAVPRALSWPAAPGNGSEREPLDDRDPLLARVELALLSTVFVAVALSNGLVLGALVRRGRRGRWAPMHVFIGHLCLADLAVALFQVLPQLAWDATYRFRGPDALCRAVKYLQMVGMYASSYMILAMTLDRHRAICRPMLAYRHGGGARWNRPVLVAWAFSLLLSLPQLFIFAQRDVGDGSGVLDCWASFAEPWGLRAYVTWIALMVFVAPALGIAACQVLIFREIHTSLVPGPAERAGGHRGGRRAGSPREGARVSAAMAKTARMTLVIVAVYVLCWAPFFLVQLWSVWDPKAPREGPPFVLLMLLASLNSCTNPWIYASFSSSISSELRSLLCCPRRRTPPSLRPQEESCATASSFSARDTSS
Method in brief: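 Antagonism measured on pig renal medullary membranes as inhibition of LVP-stimulated adenylate cyclase, expressed as inhibition constant Ki. Each determination averages triplicate tests, and the value averages (n) determinations.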

Vasopressin V2 receptor [2] = biological target: Vasopressin V2 receptor (Homo sapiens, UniProt P30518); experiment: Inhibition constant for vasopressin-stimulated adenylate cyclase of medullary membranes of human kidney
Sequence of Vasopressin V2 receptor (Homo sapiens, UniProt P30518) (P30518 whole entry): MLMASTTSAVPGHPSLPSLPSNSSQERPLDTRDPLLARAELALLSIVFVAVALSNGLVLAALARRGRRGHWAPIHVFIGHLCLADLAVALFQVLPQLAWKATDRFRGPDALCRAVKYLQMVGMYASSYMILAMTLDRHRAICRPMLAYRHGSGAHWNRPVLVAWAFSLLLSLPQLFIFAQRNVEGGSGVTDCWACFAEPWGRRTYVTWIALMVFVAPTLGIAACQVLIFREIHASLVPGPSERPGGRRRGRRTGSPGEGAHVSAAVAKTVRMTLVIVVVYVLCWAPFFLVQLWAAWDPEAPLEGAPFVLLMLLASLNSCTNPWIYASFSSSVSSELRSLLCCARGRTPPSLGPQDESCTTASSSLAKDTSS
Method in brief: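 Human renal medullary membrane preparations used. Antagonism measured as inhibition of LVP-stimulated adenylate cyclase, expressed as Ki. Only selected analogues tested. Each determination averages triplicate tests, and the value averages (n) determinations.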

[3] = biological target: Vasopressin V2 receptor (Sus scrofa) (UniProt P32307); experiment: Inhibition constant for [3H]LVP binding to medullary membranes of pig kidney; assay type: tissue-based
Sequence of Vasopressin V2 receptor (Sus scrofa) (P32307 whole entry): as the sequence (P32307 whole entry) above
Method in brief: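 V2 receptor affinity measured on pig renal medullary membranes by competition with tritiated LVP, expressed as Kbind. Each determination averages triplicate tests, and the value averages (n) determinations.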

[4] = biological target: Vasopressin V2 receptor (Rattus norvegicus) (UniProt Q00788); experiment: Dose required to lower urine osmolality to 300 mOsm/kg in rat
Sequence of Vasopressin V2 receptor (Rattus norvegicus) (Q00788 whole entry): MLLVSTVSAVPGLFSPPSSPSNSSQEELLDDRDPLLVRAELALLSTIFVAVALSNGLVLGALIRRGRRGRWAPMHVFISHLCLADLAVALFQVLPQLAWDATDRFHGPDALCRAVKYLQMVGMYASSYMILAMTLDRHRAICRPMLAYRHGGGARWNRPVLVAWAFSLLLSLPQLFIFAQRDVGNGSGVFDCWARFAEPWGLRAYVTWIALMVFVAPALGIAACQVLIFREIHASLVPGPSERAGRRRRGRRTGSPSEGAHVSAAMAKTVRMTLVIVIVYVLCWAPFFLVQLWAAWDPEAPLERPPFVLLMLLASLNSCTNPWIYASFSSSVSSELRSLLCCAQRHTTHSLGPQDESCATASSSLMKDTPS
Method in brief: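 Male rats deprived of food and water overnight to reach a stable hydropenic state (raised plasma vasopressin, urine osmolality ≈1500 mOsm/kg H2O). Antagonist given at varying doses to groups of four rats. Urine volume and osmolality measured. The value is the dose that brings urine osmolality down to 300 mOsm/kg. Each determination averages four rats, and the reported value averages (n) determinations.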

Structure (SMILES): CCOc1ccc(C[C@H]2NC(=O)CC3(CCCCC3)SSC[C@@H](C(=O)N3CCC[C@H]3C(=O)NCCCCN=C(N)N)NC(=O)[C@H](CC(N)=O)NC(=O)[C@H](C(C)C)NC(=O)[C@H](Cc3ccccc3)NC2=O)cc1 ([dY](Et)FVNCP-Agmatine; linker N-5 via X1)
- Ki (Vasopressin V2 receptor [1]): 6 nM
- Ki (Vasopressin V2 receptor [2]): 3.7 nM

Structure (SMILES): CCOc1ccc(C[C@H]2NC(=O)CC3(CCCCC3)SSC[C@H](C(=O)N[C@H](CCCCN)C(N)=O)NC(=O)[C@@H](CC(N)=O)NC(=O)[C@H](C(C)C)NC(=O)[C@@H](Cc3ccccc3)NC2=O)cc1
- K bind [3]: 26 nM
- Ki (Vasopressin V2 receptor [2]): 3.3 nM
- ED300 [4]: 0.059 mg/kg
